pIC50, pKi: −log10 of the molar value. Active and inactive are the calls of the source. No cut-off for these calls is given here.

The subject of assay [1] is Platelet. Kind of assay: Inhibition of thrombin-induced rabbit platelet aggregation compound pre-incubated in rabbit liver microsomal suspension. The assay is classed as functional, microsomes, Microsome. As to conditions: Oryctolagus cuniculus. The method, boiled down:
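Each compound was first incubated in rabbit liver microsomal suspension, then tested in rabbit platelet aggregation induced by thrombin. IC50 is the concentration giving half-maximal inhibition of aggregation. Mean ± SD of six independent experiments.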
A general note: Liver microsomes are vesicles of endoplasmic reticulum, rich in cytochrome P450 enzymes.

Assay [2] concerns Platelet. Kind of assay: Inhibition of ADP-induced rabbit platelet aggregation compound pre-incubated in rabbit liver microsomal suspension. The assay is classed as functional, microsomes, Microsome. The settings on record: Oryctolagus cuniculus. The method in brief: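 Before the in vitro assay, prodrugs were incubated in rabbit liver microsomal suspension. Rabbit platelet aggregation was then induced with ADP. IC50 is the drug concentration giving half-maximal inhibition of aggregation. Mean ± SD from six independent experiments.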

A further assay concerns Rattus norvegicus. Description: Antithrombotic activity in intragastrically dosed rat venous thrombosis model. The assay is classed as functional. As to conditions: po. The method in brief: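 Reyers rat venous thrombosis model with intragastric dosing over 0.1–20 mg/kg, and a vehicle-treated control group. Read-out is dry clot weight. Eight animals per group, mean ± SD. ED50 is taken from the dose–response curve of clot weight against log dose (μmol/kg).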

The target in the next assay is Prothrombin (Homo sapiens, UniProt P00734). Kind of assay: Binding affinity to human thrombin.

By pIC50 is commonly meant −log10 of the IC50, conventionally taken in molar units. For `COC(=O)/C=C/c1ccc(OC(=O)CCN(C(=O)c2ccc3c(c2)nc(CNc2ccc(/C(N)=N\C(=O)OC(C)(C)C)cc2)n3C)c2ccccn2)c(OC)c1`, in the assay with Platelet [1], the pIC50 was 6.22.
The same measure, in the same setting: for `COC(=O)/C=C/c1ccc(OC(=O)CCN(C(=O)c2ccc3c(c2)nc(CNc2ccc(/C(N)=N\C(=O)OCc4ccccc4)cc2)n3C)c2ccccn2)c(OC)c1` the value was 6.16.
As to `COC(=O)/C=C/c1ccc(OC(=O)CCN(C(=O)c2ccc3c(c2)nc(CNc2ccc(/C(N)=N\C(=O)OC)cc2)n3C)c2ccccn2)c(OC)c1`, the negative logarithm of the IC50 (pIC50) with Platelet [1] was 6.08.
With `COC(=O)/C=C/c1ccc(OC(=O)CCN(C(=O)c2ccc3c(c2)nc(CNc2ccc(/C(N)=N\C(=O)OC(C)C)cc2)n3C)c2ccccn2)c(OC)c1`, in the assay on Platelet [1], the pIC50 was 6.11.
In general, ED50 refers to the dose at which the effect has come halfway, by size or by number of responders. Higher therefore signals a need for a large dose. `CCCCCCOC(=O)/N=C(/N)c1ccc(NCc2nc3cc(C(=O)N(CCC(=O)Oc4ccc(/C=C/C(=O)OC)cc4OC)c4ccccn4)ccc3n2C)cc1`: the values for the pIC50 in the assay on Platelet [2] and in the assay on Platelet [1] were 2.24 and 6.54, respectively. The compound also yielded an ED50 in the assay with Rattus norvegicus of 3.7 µmol/kg.
In the assay on Platelet [2], `COc1cc(/C=C/C(=O)O)ccc1O` [FERULATE] had a negative-log IC50 (pIC50) of 2.57.
In the case of `CCOC(=O)/N=C(/N)c1ccc(NCc2nc3cc(C(=O)N(CCC(=O)Oc4ccc(/C=C/C(=O)OC)cc4OC)c4ccccn4)ccc3n2C)cc1`, the negative logarithm of the IC50 (pIC50) with Platelet [1] is 6.34.
A word on the pKi: it is the negative decadic logarithm of the Ki, by convention in mol/L. Low readings indicate a large Ki, high ones a small Ki. Consider `CCCCCCOC(=O)NC(=N)c1ccc(NCc2nc3cc(C(=O)N(CCC(=O)OCC)c4ccccn4)ccc3n2C)cc1` [DABIGATRAN ETEXILATE], for which, in the assay on Platelet [2] (Microsome), the inhibition result was “inactive”. The 50% effective dose (ED50) in the assay on Rattus norvegicus was 7.8 µmol/kg. Also, the pKi at Prothrombin was 8.35. The negative logarithm of the IC50 (pIC50) with Platelet [1] is 6.47.
The compound `CCCCCOC(=O)/N=C(/N)c1ccc(NCc2nc3cc(C(=O)N(CCC(=O)Oc4ccc(/C=C/C(=O)OC)cc4OC)c4ccccn4)ccc3n2C)cc1` gave a negative-log IC50 (pIC50) in the assay with Platelet [1] of 6.69.
